From ChEMBL document CHEMBL4414663, “Pyrazole-4-Carboxamide (YW2065): A Therapeutic Candidate for Colorectal Cancer via Dual Activities of Wnt/β-Catenin Signaling Inhibition and AMP-Activated Protein Kinase (AMPK) Activation” (J Med Chem, 2019)
Activity calls are given as the source filed them. No cut-off for these calls is given here.

How the values were obtained:
Mus musculus = assay: Activation of AMPK in nude mouse xenografted with human SW620 cells assessed as increase in AMPK phosphorylation at 50 mg/kg, ip QD for 32 consecutive days by Western blot analysis; assay type: functional, organism-based
Outline: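 Nude mice carried subcutaneous SW620 xenografts (2×10^6 cells, right flank). Dosing began once mean tumor volume reached 100–200 mm³: 50 mg/kg ip once daily for 32 days, vehicle 10% DMSO/10% Kolliphor/80% saline. Tumors taken at day 32 and lysed in RIPA with protease inhibitors. Western blot with 20 µL of 2 mg/mL lysate on 7.5% SDS-PAGE, probed for pAMPK/AMPK or pACC/ACC, ECL detection.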

SW-620 = assay: Induction of apoptosis in human SW620 cells assessed as viable cells level at 3 uM incubated for 48 hrs by AAD-7 and FITC-annexin-V staining based flow cytometry (reference value: 73.8%); assay type: functional

For `Cc1c(C(=O)Nc2ccc3ccccc3n2)cnn1-c1ccccc1Br`, the Activity (Mus musculus) was “Active” and the Activity (SW-620) was 45%.
